Reference: ChEMBL document CHEMBL2417509, “Synthesis and biological evaluation of prodigiosene conjugates of porphyrin, estrone and 4-hydroxytamoxifen” (2013)

Columns and labels:
Assay type in all cases: functional
PC-3 = experiment: Cytotoxicity against human PC3 cells after 2 days by sulforhodamine B assay; conditions: PC-3, 48 h
Outline: (§1)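 NCI60 multi-dose screen, 59 human tumour lines available. Cells exposed to compound across a 5-log mol/L concentration range for 2 days, then fixed and stained with sulphorhodamine B, optical density read. Growth inhibition calculated against time-zero control and untreated cells. GI50 derived from the dose series, average of two replicates.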

SN12C = experiment: Cytotoxicity against human SN12C cells after 2 days by sulforhodamine B assay; conditions: 48 h; for CC50: read-out: LC50 (the source's name); outline: as §1
CAKI-1 = experiment: Cytotoxicity against human CAKI-1 cells after 2 days by sulforhodamine B assay; conditions: CAKI-1, 48 h; outline: as §1
SK-OV-3 = experiment: Cytotoxicity against human SKOV3 cells after 2 days by sulforhodamine B assay; conditions: SK-OV-3, 48 h; outline: as §1
OVCAR-8 = experiment: Cytotoxicity against human OVCAR8 cells after 2 days by sulforhodamine B assay; conditions: OVCAR-8, 48 h; outline: as §1
[1] = Cytotoxicity against human NCI-ADR-RES cells after 2 days by sulforhodamine B assay; conditions: 48 h; for CC50: read-out: LC50 (the source's name); outline: as §1
OVCAR-5 = experiment: Cytotoxicity against human OVCAR5 cells after 2 days by sulforhodamine B assay; conditions: OVCAR-5, 48 h; outline: as §1
OVCAR-3 = experiment: Cytotoxicity against human OVCAR3 cells after 2 days by sulforhodamine B assay; conditions: OVCAR-3, 48 h; outline: as §1
IGROV-1 = experiment: Cytotoxicity against human IGROV1 cells after 2 days by sulforhodamine B assay; conditions: IGROV-1, 48 h; outline: as §1
UACC-62 = experiment: Cytotoxicity against human UACC62 cells after 2 days by sulforhodamine B assay; conditions: UACC-62, 48 h; for CC50: read-out: LC50 (the source's name)
Outline: (§2)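 NCI DTP NCI60 multi-dose screen (59 human tumour lines available). Cells exposed to compound over a 5-log mol/L concentration range for 2 days, then fixed and stained with sulphorhodamine B, with optical density read. Growth inhibition calculated relative to time-zero cells and untreated cells, giving GI50 (half-maximal growth inhibition concentration). Average of two replicates.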

UACC-257 = experiment: Cytotoxicity against human UACC257 cells after 2 days by sulforhodamine B assay; conditions: UACC-257, 48 h; for CC50: read-out: LC50 (the source's name); outline: as §2
SK-MEL-28 = experiment: Cytotoxicity against human SK-MEL-28 cells after 2 days by sulforhodamine B assay; conditions: SK-MEL-28, 48 h; outline: as §1
MDA-MB-435 = experiment: Cytotoxicity against human MDA-MB-435 cells after 2 days by sulforhodamine B assay; conditions: MDA-MB-435, 48 h; for CC50: read-out: LC50 (the source's name); outline: as §1
SK-MEL-2 = experiment: Cytotoxicity against human SK-MEL-2 cells after 2 days by sulforhodamine B assay; conditions: SK-MEL-2, 48 h; outline: as §1
Malme-3M = experiment: Cytotoxicity against human MALME-3M cells after 2 days by sulforhodamine B assay; conditions: 48 h; outline: as §1
U-251 = experiment: Cytotoxicity against human U251 cells after 2 days by sulforhodamine B assay; conditions: U-251, 48 h; outline: as §2
SNB-75 = experiment: Cytotoxicity against human SNB75 cells after 2 days by sulforhodamine B assay; conditions: SNB-75, 48 h; outline: as §2
SF-539 = experiment: Cytotoxicity against human SF539 cells after 2 days by sulforhodamine B assay; conditions: SF-539, 48 h; outline: as §1
SF-295 = experiment: Cytotoxicity against human SF295 cells after 2 days by sulforhodamine B assay; conditions: SF-295, 48 h; outline: as §1
KM12 = experiment: Cytotoxicity against human KM12 cells after 2 days by sulforhodamine B assay; conditions: KM12, 48 h; outline: as §1
HCT-15 = experiment: Cytotoxicity against human HCT15 cells after 2 days by sulforhodamine B assay; conditions: HCT-15, 48 h; outline: as §1
HCT-116 = experiment: Cytotoxicity against human HCT116 cells after 2 days by sulforhodamine B assay; conditions: HCT-116, 48 h; outline: as §1
NCI-H460 = experiment: Cytotoxicity against human NCI-H460 cells after 2 days by sulforhodamine B assay; conditions: NCI-H460, 48 h; outline: as §1
NCI-H322M = experiment: Cytotoxicity against human NCI-H322M cells after 2 days by sulforhodamine B assay; conditions: 48 h; outline: as §1
NCI-H226 = experiment: Cytotoxicity against human NCI-H226 cells after 2 days by sulforhodamine B assay; conditions: NCI-H226, 48 h; outline: as §1
HOP-62 = experiment: Cytotoxicity against human HOP62 cells after 2 days by sulforhodamine B assay; conditions: HOP-62, 48 h; for CC50: read-out: LC50 (the source's name); outline: as §1
T47D = experiment: Cytotoxicity against human T47D cells after 2 days by sulforhodamine B assay; conditions: 48 h; outline: as §2
DU-145 = experiment: Cytotoxicity against human DU145 cells after 2 days by sulforhodamine B assay; conditions: DU-145, 48 h; outline: as §1
UO-31 = experiment: Cytotoxicity against human UO31 cells after 2 days by sulforhodamine B assay; conditions: UO-31, 48 h; outline: as §2

CC/C(=C(/c1ccc(OCCN(C)C)cc1)c1ccc(OC(=O)CCC(=O)C2=C(C)/C(=C/c3[nH]c(-c4ccc[nH]4)cc3OC)N=C2C)cc1)c1ccccc1
GI50 (PC-3): 1.78 µM
LC50 (concentration killing 50% of cells) (PC-3): 51.1 µM
TGI (PC-3): 17.2 µM
GI50 (SN12C): 3.09 µM
TGI (SN12C): 19.1 µM
CC50 (SN12C): 66.6 µM
GI50 (CAKI-1): 2.69 µM
LC50 (concentration killing 50% of the cells present at time zero) (CAKI-1): 58.3 µM
TGI (CAKI-1): 16.1 µM
GI50 (SK-OV-3): 7.17 µM
LC50 (concentration killing 50% of starting cells) (SK-OV-3): > 100 µM
TGI (SK-OV-3): 30.1 µM
GI50 (OVCAR-8): 2.76 µM
LC50 (OVCAR-8): 68 µM
TGI (OVCAR-8): 10.9 µM
GI50 [1]: 3.63 µM
TGI [1]: 16.1 µM
CC50 [1]: 74.5 µM
GI50 (OVCAR-5): 6.99 µM
LC50 (OVCAR-5): 53.1 µM
TGI (OVCAR-5): 22 µM
GI50 (OVCAR-3): 2.11 µM
LC50 (OVCAR-3): 38.7 µM
TGI (OVCAR-3): 10.6 µM
GI50 (IGROV-1): 3.66 µM
LC50 (IGROV-1): > 100 µM
TGI (IGROV-1): 15.3 µM
GI50 (UACC-62): 1.81 µM
TGI (UACC-62): 3.78 µM
CC50 (UACC-62): 7.88 µM
GI50 (UACC-257): 3.39 µM
TGI (UACC-257): 14.8 µM
CC50 (UACC-257): 79.7 µM
GI50 (SK-MEL-28): 2.94 µM
LC50 (SK-MEL-28): 46.3 µM
TGI (SK-MEL-28): 12.7 µM
GI50 (MDA-MB-435): 2.55 µM
TGI (MDA-MB-435): 10.3 µM
CC50 (MDA-MB-435): 50.5 µM
GI50 (SK-MEL-2): 2.45 µM
LC50 (SK-MEL-2): 25.3 µM
TGI (SK-MEL-2): 6.42 µM
GI50 (Malme-3M): 2.73 µM
LC50 (Malme-3M): 78.4 µM
TGI (Malme-3M): 6.53 µM
GI50 (U-251): 1.52 µM
LC50 (U-251): 33.2 µM
TGI (U-251): 7.17 µM
GI50 (SNB-75): 2.47 µM
LC50 (concentration killing 50% of starting cells) (SNB-75): 62.9 µM
TGI (SNB-75): 9.92 µM
GI50 (SF-539): 2.62 µM
LC50 (SF-539): 40.3 µM
TGI (SF-539): 9.55 µM
GI50 (SF-295): 2.63 µM
LC50 (SF-295): > 100 µM
TGI (SF-295): 9.12 µM
GI50 (KM12): 1200 nM
LC50 (KM12): 46.8 µM
TGI (KM12): 10.8 µM
GI50 (HCT-15): 930 nM
LC50 (HCT-15): > 100 µM
TGI (HCT-15): 4.58 µM
GI50 (HCT-116): 820 nM
LC50 (concentration killing 50% of cells vs time zero) (HCT-116): > 100 µM
TGI (HCT-116): 3.28 µM
GI50 (NCI-H460): 3.52 µM
LC50 (NCI-H460): > 100 µM
TGI (NCI-H460): 14.4 µM
GI50 (NCI-H322M): 11.6 µM
LC50 (concentration killing 50% of cells) (NCI-H322M): 57.5 µM
TGI (NCI-H322M): 25.7 µM
GI50 (NCI-H226): 6.53 µM
LC50 (NCI-H226): > 100 µM
TGI (NCI-H226): 25.2 µM
GI50 (HOP-62): 1.43 µM
TGI (HOP-62): 4.07 µM
CC50 (HOP-62): 49 µM
GI50 (T47D): 1350 nM
LC50 (concentration killing 50% of cells) (T47D): > 100 µM
TGI (T47D): 8.13 µM
GI50 (DU-145): 3.28 µM
LC50 (concentration killing 50% of starting cells) (DU-145): 41.2 µM
TGI (DU-145): 16.8 µM
GI50 (UO-31): 1700 nM
LC50 (UO-31): 30.1 µM
TGI (UO-31): 5.1 µM

CCC(=C(c1ccc(OCCN(C)C)cc1)c1ccc(OC(=O)CCCCC(=O)C2=C(C)/C(=C/c3[nH]c(-c4ccc[nH]4)cc3OC)N=C2C)cc1)c1ccccc1
GI50 (PC-3): 4.57 µM
LC50 (concentration killing 50% of cells) (PC-3): 58.9 µM
TGI (PC-3): 20.4 µM
GI50 (SN12C): 5.37 µM
TGI (SN12C): 21.4 µM
CC50 (SN12C): 56.2 µM
GI50 (CAKI-1): 6.31 µM
LC50 (concentration killing 50% of the cells present at time zero) (CAKI-1): > 100 µM
TGI (CAKI-1): 36.3 µM
GI50 (SK-OV-3): 14.1 µM
LC50 (concentration killing 50% of starting cells) (SK-OV-3): 52.5 µM
TGI (SK-OV-3): 26.9 µM
GI50 (OVCAR-8): 6.61 µM
LC50 (OVCAR-8): 47.9 µM
TGI (OVCAR-8): 19.9 µM
GI50 [1]: 12.6 µM
TGI [1]: 46.8 µM
CC50 [1]: > 100 µM
GI50 (OVCAR-5): 10.5 µM
LC50 (OVCAR-5): 47.9 µM
TGI (OVCAR-5): 22.4 µM
GI50 (OVCAR-3): 11.7 µM
LC50 (OVCAR-3): 63.1 µM
TGI (OVCAR-3): 26.9 µM
GI50 (IGROV-1): 13.2 µM
LC50 (IGROV-1): > 100 µM
TGI (IGROV-1): 45.7 µM
GI50 (UACC-62): 4.9 µM
TGI (UACC-62): 17.8 µM
CC50 (UACC-62): 45.7 µM
GI50 (UACC-257): 12 µM
TGI (UACC-257): 28.8 µM
CC50 (UACC-257): 69.2 µM
GI50 (SK-MEL-28): 11.5 µM
LC50 (SK-MEL-28): 49 µM
TGI (SK-MEL-28): 24 µM
GI50 (MDA-MB-435): 6.92 µM
TGI (MDA-MB-435): 45.7 µM
CC50 (MDA-MB-435): > 100 µM
GI50 (SK-MEL-2): 16.6 µM
LC50 (SK-MEL-2): 67.6 µM
TGI (SK-MEL-2): 33.1 µM
GI50 (Malme-3M): 9.33 µM
LC50 (Malme-3M): > 100 µM
TGI (Malme-3M): 34.7 µM
GI50 (U-251): 7.76 µM
LC50 (U-251): > 100 µM
TGI (U-251): 30.2 µM
GI50 (SNB-75): 5.25 µM
LC50 (concentration killing 50% of starting cells) (SNB-75): 44.7 µM
TGI (SNB-75): 18.2 µM
GI50 (SF-539): 12.9 µM
LC50 (SF-539): 58.9 µM
TGI (SF-539): 27.5 µM
GI50 (SF-295): 7.24 µM
LC50 (SF-295): 45.7 µM
TGI (SF-295): 20.4 µM
GI50 (KM12): 3720 nM
LC50 (KM12): 46.8 µM
TGI (KM12): 14.4 µM
GI50 (HCT-15): 4470 nM
LC50 (HCT-15): > 100 µM
TGI (HCT-15): 28.8 µM
GI50 (HCT-116): 3550 nM
LC50 (concentration killing 50% of cells vs time zero) (HCT-116): 37.1 µM
TGI (HCT-116): 13.8 µM
GI50 (NCI-H460): 3.98 µM
LC50 (NCI-H460): 53.7 µM
TGI (NCI-H460): 15.5 µM
GI50 (NCI-H322M): 13.5 µM
LC50 (concentration killing 50% of cells) (NCI-H322M): 69.2 µM
TGI (NCI-H322M): 30.9 µM
GI50 (NCI-H226): 14.1 µM
LC50 (NCI-H226): 83.2 µM
TGI (NCI-H226): 34.7 µM
GI50 (HOP-62): 12.3 µM
TGI (HOP-62): 24.5 µM
CC50 (HOP-62): 50.1 µM
GI50 (T47D): 1380 nM
LC50 (concentration killing 50% of cells) (T47D): 39.8 µM
TGI (T47D): 6.03 µM
GI50 (DU-145): 7.76 µM
LC50 (concentration killing 50% of starting cells) (DU-145): 50.1 µM
TGI (DU-145): 20.9 µM
GI50 (UO-31): 2820 nM
LC50 (UO-31): 87.1 µM
TGI (UO-31): 21.4 µM
